# ChEMBL document CHEMBL2401617, “Synthesis and biological evaluation of some novel thiazole compounds as potential anti-inflammatory agents” (2013)
# Legend:
# Type in all cases: functional
# [1] = tested on: Serratia marcescens; test: Antibacterial activity against Serratia marcescens IMRU 70 assessed as growth inhibition after 24 hrs by Kirby-Bauer disc diffusion method relative to ampicillin; parameters: concentration or dose not given beside the values
# In short: (§1)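 Modified Kirby-Bauer disc diffusion on Mueller-Hinton agar spread with broth culture at about 10^8 cells/ml. Blank 8.0 mm paper discs were impregnated with test solution. Ampicillin discs at the same concentration and solvent served as positive control, and solvent discs as negative control. Plates were incubated at 35–37 °C, and inhibition-zone diameter (mm) was read at 24 h by caliper. % activity index = zone relative to ampicillin.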
# [2] = tested on: Bacillus cereus; test: Antibacterial activity against Bacillus cereus NCTC 14579 assessed as growth inhibition after 24 hrs by Kirby-Bauer disc diffusion method; in short: as §1
# [3] = tested on: Rattus norvegicus; test: Antiinflammatory activity in albino Wistar rat assessed as inhibition of carrageenan-induced paw oedema at 50 mg/kg, po administered 1 hr prior to carrageenan challenge measured at 4 hrs by plethysmometeric analysis relative to control
# In short: (§2)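 Albino Wistar rats of either sex (130–150 g), 6 per group, fasted 12 h with water ad libitum. Test compounds were given orally at 50 mg/kg as DMSO solution; controls received 1 ml 20% v/v DMSO. One hour later, 0.1 ml 1% w/v carrageenan in 0.9% saline was injected into the left hind paw plantar region. Plethysmometer volume was read at 0 and 1–4 h. % inhibition = [1 − (Vt/Vc)] × 100.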
# [4] = tested on: Proteus mirabilis; test: Antibacterial activity against Proteus mirabilis NCTC 289 assessed as growth inhibition after 24 hrs by Kirby-Bauer disc diffusion method; in short: as §1
# [5] = tested on: Rattus norvegicus; test: Antiinflammatory activity in albino Wistar rat assessed as inhibition of carrageenan-induced paw oedema at 50 mg/kg, po administered 1 hr prior to carrageenan challenge measured at 1 hr post carrageenan challenge by plethysmometeric analysis relative to control; in short: as §2
# [6] = tested on: Proteus mirabilis; test: Antibacterial activity against Proteus mirabilis NCTC 289 assessed as growth inhibition after 24 hrs by Kirby-Bauer disc diffusion method relative to ampicillin; parameters: concentration or dose not given beside the values; in short: as §1
# [7] = tested on: Staphylococcus aureus; test: Antibacterial activity against Staphylococcus aureus NCTC 7447 assessed as growth inhibition after 24 hrs by Kirby-Bauer disc diffusion method relative to ampicillin; parameters: concentration or dose not given beside the values; in short: as §1
# [8] = tested on: Rattus norvegicus; test: Antiinflammatory activity in albino Wistar rat assessed as inhibition of carrageenan-induced paw oedema at 50 mg/kg, po administered 1 hr prior to carrageenan challenge measured at 2 hrs by plethysmometeric analysis relative to control; in short: as §2
# [9] = tested on: Serratia marcescens; test: Antibacterial activity against Serratia marcescens IMRU 70 assessed as growth inhibition after 24 hrs by Kirby-Bauer disc diffusion method; in short: as §1
# [10] = tested on: Rattus norvegicus; test: Antiinflammatory activity in albino Wistar rat assessed as inhibition of carrageenan-induced paw oedema at 50 mg/kg, po administered 1 hr prior to carrageenan challenge measured at 3 hrs by plethysmometeric analysis relative to control; in short: as §2
# [11] = tested on: Bacillus cereus; test: Antibacterial activity against Bacillus cereus NCTC 14579 assessed as growth inhibition after 24 hrs by Kirby-Bauer disc diffusion method relative to ampicillin; in short: as §1
# [12] = tested on: Staphylococcus aureus; test: Antibacterial activity against Staphylococcus aureus NCTC 7447 assessed as growth inhibition after 24 hrs by Kirby-Bauer disc diffusion method; in short: as §1
# [13] = tested on: Staphylococcus aureus; test: Antibacterial activity against Staphylococcus aureus NCTC 7447 assessed as growth inhibition by disc diffusion method
MIC [13],Structure (SMILES),Activity_index [1],diameter of the inhibition zone (DIZ) [2],inhibition in vivo at 50 mg/kg [3],diameter of the inhibition zone (DIZ) [4],inhibition in vivo at 50 mg/kg [5],Activity_index [6],Activity_index [7],inhibition in vivo at 50 mg/kg [8],diameter of the inhibition zone (DIZ) [9],inhibition in vivo at 50 mg/kg [10],Activity_index [11],diameter of the inhibition zone (DIZ) [12]
–,Nc1nc(-c2ccc(N3CCOCC3)cc2)cs1,15.72%,4 mm,86.8%,2 mm,-17%,9.52%,20.83%,31.7%,3 mm,75.3%,17.39%,5 mm
–,C/C(=N\NC1=NC(=O)C(C)S1)c1ccc(N2CCOCC2)cc1 (centres undefined),10.52%,5 mm,–,2 mm,–,9.52%,20.83%,–,2 mm,–,21.74%,5 mm
–,C/C(=N\NC1=NCC(=O)S1)c1ccc(N2CCOCC2)cc1,15.72%,4 mm,78.2%,2 mm,29.5%,9.52%,20.83%,28.6%,3 mm,63.4%,16.67%,5 mm
–,C/C(=N\Nc1nc(C)cs1)c1ccc(N2CCOCC2)cc1,15.72%,3 mm,–,2 mm,–,9.52%,20.83%,–,2 mm,–,13.04%,5 mm
–,C/C(=N\Nc1nc(-c2ccccc2)cs1)c1ccc(N2CCOCC2)cc1,15.72%,4 mm,79.1%,3 mm,-1.6%,14.28%,16.67%,35%,2 mm,62.2%,17.39%,4 mm
–,C/C(=N\NC1=NC(=N)CS1)c1ccc(N2CCOCC2)cc1,15.72%,4 mm,–,2 mm,–,9.52%,20.83%,–,3 mm,–,17.39%,5 mm
40 µg/mL,C/C(=N\NC(=O)CC#N)c1ccc(N2CCOCC2)cc1,15.72%,4 mm,–,3 mm,–,14.28%,75%,–,2 mm,–,17.39%,18 mm
–,C/C(=N/NC(=O)/C(C#N)=C1/SC=C(c2ccccc2)N1c1ccccc1)c1ccc(N2CCOCC2)cc1,15.72%,4 mm,–,2 mm,–,9.52%,20.83%,–,3 mm,–,17.39%,5 mm
–,CC1=C(O)N(c2ccccc2)/C(=C(/C#N)C(=O)N/N=C(/C)c2ccc(N3CCOCC3)cc2)S1,15.72%,3 mm,–,3 mm,–,14.28%,20.83%,–,3 mm,–,13.04%,5 mm
–,C/C(=N/NC(=O)c1sc(=S)n(-c2ccccc2)c1N)c1ccc(N2CCOCC2)cc1,15.72%,3 mm,–,2 mm,–,9.52%,16.67%,–,2 mm,–,13.04%,4 mm
–,C/C(=N/NC(=O)c1sc(=S)n(-c2ccc3ccccc3c2)c1N)c1ccc(N2CCOCC2)cc1,15.72%,3 mm,–,2 mm,–,9.52%,20.83%,–,2 mm,–,13.04%,5 mm
–,Cc1ccc(/C=N/c2nc(-c3ccc(N4CCOCC4)cc3)cs2)cc1,15.72%,4 mm,–,2 mm,–,9.52%,16.67%,–,3 mm,–,17.39%,4 mm
–,CC(=O)N(C(C)=O)c1nc(-c2ccc(N3CCOCC3)cc2)cs1,15.72%,4 mm,–,3 mm,–,14.28%,20.83%,–,2 mm,–,17.39%,5 mm
–,C/C(=N/c1nc(-c2ccccc2)cs1)c1ccc(N2CCOCC2)cc1,15.72%,4 mm,81.6%,3 mm,27.2%,14.28%,20.83%,22.9%,2 mm,59.8%,17.39%,5 mm
–,C/C(=N\N=C1/N=C2OC(=O)C=C2S1)c1ccc(N2CCOCC2)cc1,15.72%,4 mm,85%,2 mm,23.3%,9.52%,20.83%,50.6%,3 mm,75.7%,17.39%,5 mm
–,C/C(=N\NC1=NC(=O)CS1)c1ccc(N2CCOCC2)cc1,15.72%,4 mm,35.7%,3 mm,-58.6%,14.28%,16.67%,-8%,3 mm,29%,17.39%,4 mm
–,C/C(=N\N=C(\N)S)c1ccc(N2CCOCC2)cc1,15.72%,4 mm,83.6%,2 mm,-35%,9.52%,16.67%,23%,3 mm,55.7%,17.39%,4 mm
–,CC1(C)S[C@@H]2[C@H](NC(=O)[C@H](N)c3ccccc3)C(=O)N2[C@H]1C(=O)O [AMPICILLIN],–,23 mm,–,21 mm,–,–,–,–,21 mm,–,–,24 mm
